Measurements from the M2OR odorant receptor database.

Tests used:
Details in all cases: stereoisomer not certain
O1440 [1] = system: T1, O1440
T1 sequence (whole entry): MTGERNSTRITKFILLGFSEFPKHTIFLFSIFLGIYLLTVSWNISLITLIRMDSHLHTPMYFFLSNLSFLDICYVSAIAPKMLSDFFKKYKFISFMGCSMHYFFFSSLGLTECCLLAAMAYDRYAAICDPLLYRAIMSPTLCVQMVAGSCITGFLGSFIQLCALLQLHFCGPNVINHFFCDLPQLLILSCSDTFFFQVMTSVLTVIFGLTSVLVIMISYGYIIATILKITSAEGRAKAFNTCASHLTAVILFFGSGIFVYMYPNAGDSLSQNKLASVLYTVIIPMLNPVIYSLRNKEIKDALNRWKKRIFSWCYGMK
In short: (§1)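 Assay methods differ from source to source, frequently being transient luciferase assays in mammalian cell lines. For each receptor–molecule pair, the label responsive (active) applies when the original authors judged the measured signal statistically different from baseline, and non-responsive (inactive) applies otherwise.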

O1440 [2] = system: T2, O1440; remark: listed apart in the source
T2 sequence (whole entry): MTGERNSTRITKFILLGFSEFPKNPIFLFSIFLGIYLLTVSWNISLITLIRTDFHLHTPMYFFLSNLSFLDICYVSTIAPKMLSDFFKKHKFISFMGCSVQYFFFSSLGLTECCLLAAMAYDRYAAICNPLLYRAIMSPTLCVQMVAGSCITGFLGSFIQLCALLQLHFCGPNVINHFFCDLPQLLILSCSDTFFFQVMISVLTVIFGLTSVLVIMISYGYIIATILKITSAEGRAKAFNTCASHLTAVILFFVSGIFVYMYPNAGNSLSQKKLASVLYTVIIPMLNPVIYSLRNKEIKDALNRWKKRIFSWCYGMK
In short: as §1

O14A2 I133V = system: O14A2 I133V
Sequence of O14A2 I133V (as listed by the source, stated change not applied): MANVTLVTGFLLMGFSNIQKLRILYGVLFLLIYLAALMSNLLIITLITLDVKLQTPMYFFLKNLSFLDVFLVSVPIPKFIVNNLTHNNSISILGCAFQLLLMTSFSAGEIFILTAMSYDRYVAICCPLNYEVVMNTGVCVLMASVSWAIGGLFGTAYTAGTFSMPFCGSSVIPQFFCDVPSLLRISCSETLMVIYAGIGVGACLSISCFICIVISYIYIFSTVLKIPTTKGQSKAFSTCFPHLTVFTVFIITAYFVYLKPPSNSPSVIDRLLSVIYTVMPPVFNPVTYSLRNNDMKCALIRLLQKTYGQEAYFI
In short: as §1

O14CZ = system: O14CZ
Sequence of O14CZ (as listed by the source): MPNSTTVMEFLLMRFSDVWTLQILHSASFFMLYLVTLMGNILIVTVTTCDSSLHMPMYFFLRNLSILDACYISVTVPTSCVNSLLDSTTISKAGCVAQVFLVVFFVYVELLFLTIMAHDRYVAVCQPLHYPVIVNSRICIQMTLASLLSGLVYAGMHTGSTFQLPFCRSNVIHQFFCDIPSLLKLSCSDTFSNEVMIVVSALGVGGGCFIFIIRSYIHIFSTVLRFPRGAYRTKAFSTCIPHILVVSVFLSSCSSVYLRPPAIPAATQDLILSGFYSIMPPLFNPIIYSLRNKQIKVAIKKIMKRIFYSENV
In short: as §1

O14I1 V36A D50N Y216C = system: O14I1 V36A D50N Y216C
In short: as §1

O14J1 N3Y = system: O14J1 N3Y
Sequence of O14J1 N3Y (as listed by the source): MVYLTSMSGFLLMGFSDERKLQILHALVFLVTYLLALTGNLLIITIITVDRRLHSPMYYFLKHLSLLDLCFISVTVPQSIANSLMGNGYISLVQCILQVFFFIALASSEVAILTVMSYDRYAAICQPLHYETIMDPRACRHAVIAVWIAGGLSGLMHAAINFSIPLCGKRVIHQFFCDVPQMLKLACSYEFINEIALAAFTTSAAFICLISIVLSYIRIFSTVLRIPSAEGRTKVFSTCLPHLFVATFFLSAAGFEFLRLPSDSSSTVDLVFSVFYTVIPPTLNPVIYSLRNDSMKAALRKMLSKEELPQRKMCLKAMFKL
In short: as §1

O14K1 D119Y = system: O14K1 D119Y
Sequence of O14K1 D119Y (as listed by the source, stated change not applied): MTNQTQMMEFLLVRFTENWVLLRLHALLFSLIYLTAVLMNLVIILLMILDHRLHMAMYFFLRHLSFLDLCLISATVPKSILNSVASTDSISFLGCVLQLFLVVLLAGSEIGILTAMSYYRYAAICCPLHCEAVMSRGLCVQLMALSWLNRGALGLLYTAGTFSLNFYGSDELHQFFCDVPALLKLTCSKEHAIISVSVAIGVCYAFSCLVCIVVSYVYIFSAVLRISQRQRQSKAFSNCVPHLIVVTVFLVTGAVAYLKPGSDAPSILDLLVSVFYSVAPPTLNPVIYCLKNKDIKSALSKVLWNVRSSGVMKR
In short: as §1

O2A25 = system: O2A25
Sequence of O2A25 (as listed by the source): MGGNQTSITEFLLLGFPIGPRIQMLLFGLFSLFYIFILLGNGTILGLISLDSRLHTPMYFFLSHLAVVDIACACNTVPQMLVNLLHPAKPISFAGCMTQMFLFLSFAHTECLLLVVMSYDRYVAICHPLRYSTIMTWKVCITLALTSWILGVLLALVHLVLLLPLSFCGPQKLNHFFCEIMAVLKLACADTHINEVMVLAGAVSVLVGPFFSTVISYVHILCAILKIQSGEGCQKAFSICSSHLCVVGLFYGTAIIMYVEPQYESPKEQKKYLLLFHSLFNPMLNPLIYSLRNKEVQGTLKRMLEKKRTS
In short: as §1

O2AE1 = system: O2AE1
Sequence of O2AE1 (as listed by the source): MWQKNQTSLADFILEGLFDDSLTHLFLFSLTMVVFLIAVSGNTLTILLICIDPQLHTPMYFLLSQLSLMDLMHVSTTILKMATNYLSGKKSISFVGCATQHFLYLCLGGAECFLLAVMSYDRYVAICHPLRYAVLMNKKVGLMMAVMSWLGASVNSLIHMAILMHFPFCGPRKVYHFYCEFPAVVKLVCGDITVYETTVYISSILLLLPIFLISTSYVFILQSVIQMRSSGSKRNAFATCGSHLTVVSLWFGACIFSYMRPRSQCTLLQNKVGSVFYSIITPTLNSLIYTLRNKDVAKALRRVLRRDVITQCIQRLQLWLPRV
In short: as §1

O2AJ1 = system: O2AJ1
Sequence of O2AJ1 (as listed by the source): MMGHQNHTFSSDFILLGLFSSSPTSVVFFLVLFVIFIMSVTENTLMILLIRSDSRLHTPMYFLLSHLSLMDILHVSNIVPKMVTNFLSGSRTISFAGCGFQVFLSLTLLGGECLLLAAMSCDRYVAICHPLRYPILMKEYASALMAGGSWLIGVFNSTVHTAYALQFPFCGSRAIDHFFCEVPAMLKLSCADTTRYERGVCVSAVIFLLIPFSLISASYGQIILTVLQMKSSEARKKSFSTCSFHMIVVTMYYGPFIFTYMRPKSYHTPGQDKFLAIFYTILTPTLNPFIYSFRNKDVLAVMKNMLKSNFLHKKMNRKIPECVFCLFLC
In short: as §1

O2AK2 S99N = system: O2AK2 S99N
Sequence of O2AK2 S99N (as listed by the source, stated change not applied): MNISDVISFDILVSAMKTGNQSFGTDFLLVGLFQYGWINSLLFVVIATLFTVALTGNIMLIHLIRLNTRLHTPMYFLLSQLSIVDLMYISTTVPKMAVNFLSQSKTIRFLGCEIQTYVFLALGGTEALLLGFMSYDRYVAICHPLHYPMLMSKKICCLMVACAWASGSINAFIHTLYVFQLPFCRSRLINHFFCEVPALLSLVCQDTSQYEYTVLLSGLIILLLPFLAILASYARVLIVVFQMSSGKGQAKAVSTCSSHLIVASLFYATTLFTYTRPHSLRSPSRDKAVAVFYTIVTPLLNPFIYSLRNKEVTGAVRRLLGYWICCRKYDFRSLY
In short: as §1

O2T11 = system: O2T11
Sequence of O2T11 (as listed by the source): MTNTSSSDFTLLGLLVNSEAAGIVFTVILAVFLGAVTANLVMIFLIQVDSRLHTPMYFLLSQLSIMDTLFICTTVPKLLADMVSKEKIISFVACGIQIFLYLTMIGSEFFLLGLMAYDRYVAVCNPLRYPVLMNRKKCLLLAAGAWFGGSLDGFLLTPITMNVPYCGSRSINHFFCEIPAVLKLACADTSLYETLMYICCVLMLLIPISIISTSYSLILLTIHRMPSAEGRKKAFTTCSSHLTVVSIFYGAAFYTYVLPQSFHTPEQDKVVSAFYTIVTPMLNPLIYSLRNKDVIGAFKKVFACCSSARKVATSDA
In short: as §1

O2T27 L36V V134D = system: O2T27 L36V V134D
In short: as §1

O2T29 Q24R = system: O2T29 Q24R
Sequence of O2T29 Q24R (as listed by the source, stated change not applied): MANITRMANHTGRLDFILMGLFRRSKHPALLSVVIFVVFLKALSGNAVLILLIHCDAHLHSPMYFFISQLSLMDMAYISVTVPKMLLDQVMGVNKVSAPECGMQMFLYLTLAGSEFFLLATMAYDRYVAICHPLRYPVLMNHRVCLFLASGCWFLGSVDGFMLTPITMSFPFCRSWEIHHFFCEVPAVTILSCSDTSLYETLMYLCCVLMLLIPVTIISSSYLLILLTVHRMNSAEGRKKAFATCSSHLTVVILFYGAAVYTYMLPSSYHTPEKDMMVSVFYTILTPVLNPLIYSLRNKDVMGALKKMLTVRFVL
In short: as §1

O2T33 A169V = system: O2T33 A169V
Sequence of O2T33 A169V (as listed by the source, stated change not applied): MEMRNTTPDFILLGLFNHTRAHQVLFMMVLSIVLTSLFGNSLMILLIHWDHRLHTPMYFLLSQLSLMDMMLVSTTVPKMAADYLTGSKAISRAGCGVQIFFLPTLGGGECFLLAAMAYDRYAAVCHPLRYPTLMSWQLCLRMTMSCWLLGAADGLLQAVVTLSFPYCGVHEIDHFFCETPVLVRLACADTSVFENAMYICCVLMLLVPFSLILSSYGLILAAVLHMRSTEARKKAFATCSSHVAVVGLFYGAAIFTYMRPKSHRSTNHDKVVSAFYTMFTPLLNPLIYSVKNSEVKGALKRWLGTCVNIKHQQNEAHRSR
In short: as §1

O2T33 G297E I309L = system: O2T33 G297E I309L
In short: as §1

O2T34 Q6P R267P = system: O2T34 Q6P R267P
In short: as §1

O2T34 R267P = system: O2T34 R267P
Sequence of O2T34 R267P (as listed by the source, stated change not applied): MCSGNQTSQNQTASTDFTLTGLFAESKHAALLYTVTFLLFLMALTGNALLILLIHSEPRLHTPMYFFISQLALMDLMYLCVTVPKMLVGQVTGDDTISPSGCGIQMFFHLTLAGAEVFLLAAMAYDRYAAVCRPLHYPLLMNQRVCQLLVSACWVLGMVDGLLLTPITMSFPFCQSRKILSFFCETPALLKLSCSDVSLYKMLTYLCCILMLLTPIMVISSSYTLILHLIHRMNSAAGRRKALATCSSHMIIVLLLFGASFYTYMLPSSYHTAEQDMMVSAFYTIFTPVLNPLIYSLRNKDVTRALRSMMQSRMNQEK
In short: as §1

O4A47 = system: O4A47
Sequence of O4A47 (as listed by the source): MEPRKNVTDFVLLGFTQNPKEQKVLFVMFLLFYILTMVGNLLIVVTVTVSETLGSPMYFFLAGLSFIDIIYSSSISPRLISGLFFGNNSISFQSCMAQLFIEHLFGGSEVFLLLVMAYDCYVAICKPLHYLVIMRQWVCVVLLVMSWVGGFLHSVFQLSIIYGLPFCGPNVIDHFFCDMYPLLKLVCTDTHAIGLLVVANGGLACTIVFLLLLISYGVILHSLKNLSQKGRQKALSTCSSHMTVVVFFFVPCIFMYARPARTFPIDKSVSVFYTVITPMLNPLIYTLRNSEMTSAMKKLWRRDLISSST
In short: as §1

O4C46 S240F C252Y K288R = system: O4C46 S240F C252Y K288R
In short: as §1

Measured: odorant receptor agonist call

CC(=O)c1cc(C(C)(C)C)cc2c1CCC2(C)C
inactive: O1440 [1] | O1440 [2]

Cc1c([N+](=O)[O-])c(C)c([N+](=O)[O-])c(C(C)(C)C)c1[N+](=O)[O-]
active: O1440 [2]
inactive: O1440 [1]

C=CCOC(=O)Cc1ccccc1
not listed: O1440 [1] | O1440 [2]
inactive: all other assays above

CC(=O)c1cc2c(cc1C)C(C)(C)C(C)CC2(C)C (centres undefined)
active: O1440 [1] | O1440 [2]
